Experimental data published in ChEMBL document CHEMBL4689842, “EUbOPEN Chemogenomics Library wave 1” (2021).
“And” between values parts separate entries of the source, which are not always exact repeats. Identical values can stand only once.

Test system: Fibroblast
Assay: Multiplex assay against human fibroblast
Format: toxicity, cell-based
Method in brief: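 Live cells carried four stains from seeding: Hoechst33342, BioTracker Green Microtubule Cytoskeleton Dye, MitoTracker Red and Annexin V Alexa Fluor 680. They were imaged on a CQ1 microscope at 37°C and 5% CO2 after compound addition. Using CellPathfinder machine-learning gating, cells were split into Hoechst high-intensity objects or normal cells, normal cells into healthy, pyknosed or fragmented nuclei, and pyknosed cells into mitotic or apoptotic; tubulin, mitochondrial-mass and membrane-permeability phenotypes are per cents of healthy-nucleus cells.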

[1] = 12 h, 1 µM, compound concentration 1 uM, replicate 1
[2] = 12 h, 1 µM, compound concentration 1 uM, replicate 2
[3] = 12 h, 10 µM, compound concentration 10 uM, replicate 1
[4] = 12 h, 10 µM, compound concentration 10 uM, replicate 2
[5] = 24 h, 1 µM, compound concentration 1 uM, replicate 1
[6] = 24 h, 1 µM, compound concentration 1 uM, replicate 2
[7] = 24 h, 10 µM, compound concentration 10 uM, replicate 1
[8] = 24 h, 10 µM, compound concentration 10 uM, replicate 2
[9] = 48 h, 1 µM, compound concentration 1 uM, replicate 1
[10] = 48 h, 1 µM, compound concentration 1 uM, replicate 2
[11] = 48 h, 10 µM, compound concentration 10 uM, replicate 1
[12] = 48 h, 10 µM, compound concentration 10 uM, replicate 2

Q: What does the source list for `Cc1cc(C)cc(-c2cnc3cc(Cl)c(-c4cccc(O)c4)cc3c2OCCCN)c1`?
A: Population Apoptotic (%) [1]: 44%; Population Fragmented Nuclei (%) [1]: 38%; Population Healthy Nuclei (%) [1]: 26%; Population Hoechst High Intensity Objects (%) [1]: 16%; Population Membrane Permeable-Phenotype (%) [1]: 38%; Population Mitochondria Different-Phenotype (%) [1]: 30%; Population Mitotic Cells (%) [1]: 55%; Population Normal (%) [1]: 83%; Population Pyknosed Nuclei (%) [1]: 36%; Population Tubulin-Different-Phenotype (%) [1]: 61%; Total Cell Count [1]: 60; Population Fragmented Nuclei (%) [2]: 11%; Population Healthy Nuclei (%) [2]: 72%; Population Hoechst High Intensity Objects (%) [2]: 10%; Population Membrane Permeable-Phenotype (%) [2]: 2%; Population Mitochondria Different-Phenotype (%) [2]: 82%; Population Normal (%) [2]: 90%; Population Pyknosed Nuclei (%) [2]: 16%; Population Tubulin-Different-Phenotype (%) [2]: 56%; Total Cell Count [2]: 68; Population Apoptotic (%) [3]: 33%; Population Fragmented Nuclei (%) [3]: 31%; Population Healthy Nuclei (%) [3]: 10%; Population Hoechst High Intensity Objects (%) [3]: 11%; Population Membrane Permeable-Phenotype (%) [3]: 53%; Population Mitochondria Different-Phenotype (%) [3]: 7%; Population Mitotic Cells (%) [3]: 66%; Population Normal (%) [3]: 88%; Population Pyknosed Nuclei (%) [3]: 57%; Population Tubulin-Different-Phenotype (%) [3]: 100%; Total Cell Count [3]: 135; Population Apoptotic (%) [4]: 70%; Population Fragmented Nuclei (%) [4]: 16%; Population Healthy Nuclei (%) [4]: 32%; Population Hoechst High Intensity Objects (%) [4]: 8%; Population Membrane Permeable-Phenotype (%) [4]: 90%; Population Mitochondria Different-Phenotype (%) [4]: 95%; Population Mitotic Cells (%) [4]: 29%; Population Normal (%) [4]: 91%; Population Pyknosed Nuclei (%) [4]: 50%; Total Cell Count [4]: 60; Population Apoptotic (%) [5]: 40%; Population Fragmented Nuclei (%) [5]: 54%; Population Healthy Nuclei (%) [5]: 22%; Population Hoechst High Intensity Objects (%) [5]: 21%; Population Membrane Permeable-Phenotype (%) [5]: 10%; Population Mitochondria Different-Phenotype (%) [5]: 10%; Population Mitotic Cells (%) [5]: 60%; Population Normal (%) [5]: 78%; Population Pyknosed Nuclei (%) [5]: 22%; Population Tubulin-Different-Phenotype (%) [5]: 20%; Total Cell Count [5]: 56; Population Apoptotic (%) [6]: 62%; Population Fragmented Nuclei (%) [6]: 11%; Population Healthy Nuclei (%) [6]: 75%; Population Hoechst High Intensity Objects (%) [6]: 3%; Population Membrane Permeable-Phenotype (%) [6]: 2%; Population Mitochondria Different-Phenotype (%) [6]: 78%; Population Mitotic Cells (%) [6]: 37%; Population Normal (%) [6]: 96%; Population Pyknosed Nuclei (%) [6]: 13%; Population Tubulin-Different-Phenotype (%) [6]: 28%; Total Cell Count [6]: 66; Population Apoptotic (%) [7]: 38%; Population Fragmented Nuclei (%) [7]: 28%; Population Healthy Nuclei (%) [7]: 16%; Population Hoechst High Intensity Objects (%) [7]: 12%; Population Membrane Permeable-Phenotype (%) [7]: 54%; Population Mitochondria Different-Phenotype (%) [7]: 4%; Population Mitotic Cells (%) [7]: 61%; Population Normal (%) [7]: 87%; Population Pyknosed Nuclei (%) [7]: 54%; Population Tubulin-Different-Phenotype (%) [7]: 90%; Total Cell Count [7]: 149; Population Apoptotic (%) [8]: 93%; Population Fragmented Nuclei (%) [8]: 24%; Population Healthy Nuclei (%) [8]: 3%; Population Hoechst High Intensity Objects (%) [8]: 7%; Population Membrane Permeable-Phenotype (%) [8]: 50%; Population Mitochondria Different-Phenotype (%) [8]: 50%; Population Mitotic Cells (%) [8]: 6%; Population Normal (%) [8]: 92%; Population Pyknosed Nuclei (%) [8]: 72%; Population Tubulin-Different-Phenotype (%) [8]: 50%; Total Cell Count [8]: 63; Population Apoptotic (%) [9]: 64%; Population Fragmented Nuclei (%) [9]: 37%; Population Healthy Nuclei (%) [9]: 33%; Population Hoechst High Intensity Objects (%) [9]: 20%; Population Membrane Permeable-Phenotype (%) [9]: 37%; Population Mitochondria Different-Phenotype (%) [9]: 37%; Population Mitotic Cells (%) [9]: 35%; Population Normal (%) [9]: 80%; Population Pyknosed Nuclei (%) [9]: 29%; Population Tubulin-Different-Phenotype (%) [9]: 56%; Total Cell Count [9]: 60; Population Apoptotic (%) [10]: 75%; Population Fragmented Nuclei (%) [10]: 41%; Population Healthy Nuclei (%) [10]: 54%; Population Hoechst High Intensity Objects (%) [10]: 17%; Population Membrane Permeable-Phenotype (%) [10]: 22%; Population Mitochondria Different-Phenotype (%) [10]: 9%; Population Mitotic Cells (%) [10]: 25%; Population Normal (%) [10]: 82%; Population Pyknosed Nuclei (%) [10]: 4%; Population Tubulin-Different-Phenotype (%) [10]: 62%; Total Cell Count [10]: 117; Population Apoptotic (%) [11]: 56%; Population Fragmented Nuclei (%) [11]: 45%; Population Healthy Nuclei (%) [11]: 28%; Population Hoechst High Intensity Objects (%) [11]: 39%; Population Membrane Permeable-Phenotype (%) [11]: 37%; Population Mitochondria Different-Phenotype (%) [11]: 7%; Population Mitotic Cells (%) [11]: 44%; Population Normal (%) [11]: 60%; Population Pyknosed Nuclei (%) [11]: 26%; Population Tubulin-Different-Phenotype (%) [11]: 81%; Total Cell Count [11]: 157; Population Apoptotic (%) [12]: 93%; Population Fragmented Nuclei (%) [12]: 39%; Population Healthy Nuclei (%) [12]: 43%; Population Hoechst High Intensity Objects (%) [12]: 31%; Population Membrane Permeable-Phenotype (%) [12]: 12%; Population Mitochondria Different-Phenotype (%) [12]: 82%; Population Mitotic Cells (%) [12]: 6%; Population Normal (%) [12]: 68%; Population Pyknosed Nuclei (%) [12]: 16%; Population Tubulin-Different-Phenotype (%) [12]: 92%; Total Cell Count [12]: 129

Q: Which results are given for `CCn1c(=O)c(-c2ccc(Cl)cc2Cl)cc2cnc(Nc3ccc(N4CCNCC4)c(F)c3)nc21`?
A: Population Apoptotic (%) [3]: 33% and 53% and 60%; Population Fragmented Nuclei (%) [3]: 33% and 37% and 26%; Population Healthy Nuclei (%) [3]: 39% and 46% and 56%; Population Hoechst High Intensity Objects (%) [3]: 69% and 59% and 37%; Population Mitochondria Different-Phenotype (%) [3]: 11% and 6% and 5%; Population Mitotic Cells (%) [3]: 66% and 46% and 39%; Population Normal (%) [3]: 30% and 41% and 62%; Population Pyknosed Nuclei (%) [3]: 27% and 16%; Population Fragmented Nuclei (%) [4]: 44% and 57% and 61%; Population Healthy Nuclei (%) [4]: 18% and 35% and 19%; Population Hoechst High Intensity Objects (%) [4]: 50% and 51% and 70%; Population Normal (%) [4]: 50% and 48% and 29%; Total Cell Count [4]: 206 and 112 and 242; Population Apoptotic (%) [7]: 47% and 66% and 63%; Population Fragmented Nuclei (%) [7]: 40% and 37% and 23%; Population Healthy Nuclei (%) [7]: 32% and 38% and 58%; Population Hoechst High Intensity Objects (%) [7]: 72% and 65% and 42%; Population Mitochondria Different-Phenotype (%) [7]: 14% and 20% and 7%; Population Mitotic Cells (%) [7]: 52% and 33% and 36%; Population Normal (%) [7]: 27% and 34% and 57%; Population Pyknosed Nuclei (%) [7]: 24% and 17%; Population Tubulin-Different-Phenotype (%) [7]: 33% and 32%; Total Cell Count [7]: 236 and 703 and 456; Population Apoptotic (%) [8]: 100% and 71% and 73%; Population Fragmented Nuclei (%) [8]: 41% and 62% and 53%; Population Healthy Nuclei (%) [8]: 31% and 23% and 24%; Population Hoechst High Intensity Objects (%) [8]: 44% and 54% and 74%; Population Normal (%) [8]: 55% and 45% and 25%; Population Pyknosed Nuclei (%) [8]: 26% and 13% and 22%; Total Cell Count [8]: 225 and 111 and 256; Population Apoptotic (%) [11]: 35%; Population Fragmented Nuclei (%) [11]: 36%; Population Healthy Nuclei (%) [11]: 46%; Population Hoechst High Intensity Objects (%) [11]: 67%; Population Membrane Permeable-Phenotype (%) [11]: 30%; Population Mitochondria Different-Phenotype (%) [11]: 15%; Population Mitotic Cells (%) [11]: 64%; Population Normal (%) [11]: 32%; Population Pyknosed Nuclei (%) [11]: 16%; Population Tubulin-Different-Phenotype (%) [11]: 15%; Total Cell Count [11]: 255; Population Apoptotic (%) [12]: 71%; Population Fragmented Nuclei (%) [12]: 60%; Population Healthy Nuclei (%) [12]: 31%; Population Hoechst High Intensity Objects (%) [12]: 76%; Population Membrane Permeable-Phenotype (%) [12]: 65%; Population Mitochondria Different-Phenotype (%) [12]: 7%; Population Mitotic Cells (%) [12]: 28%; Population Normal (%) [12]: 23%; Population Pyknosed Nuclei (%) [12]: 8%; Total Cell Count [12]: 348
